Source: ChEMBL document CHEMBL4680238, “Novel octapeptide-DTX prodrugs targeting MMP-7 as effective agents for the treatment of colorectal cancer with lower systemic toxicity” (Eur J Med Chem, 2020)
Residues, ends and D or L forms follow the SMILES beside them. *: point of attachment. X2 = CC(=O)O[C@@]12CO[C@@H]1C[C@H](O)[C@@]1(C)C(=O)[C@H](O)C3=C(C)[C@@H](OC(=O)[C@H](OC(=O)OCc4ccc(N*)cc4)[C@@H](NC(=O)OC(C)(C)C(F)(F)F)c4ccccc4)C[C@@](O)([C@@H](OC(=O)c4cccc(F)c4)[C@H]21)C3(C)C; X1 = CC(=O)O[C@@]12CO[C@@H]1C[C@H](O)[C@@]1(C)C(=O)[C@H](O)C3=C(C)[C@@H](OC(=O)[C@H](OC(=O)OCc4ccc(N*)cc4)[C@@H](NC(=O)OC(C)(C)C)c4ccccc4)C[C@@](O)([C@@H](OC(=O)c4ccccc4)[C@H]21)C3(C)C; Fmoc = O=C(OCC1c2ccccc2-c2ccccc21)*

Assays:
[1] = Half life in Sprague-Dawley rat plasma t 50 ug/ml up to 72 hrs by RP-HPLC analysis; type: ADME, cell-free; conditions: dose 50 µg/ml
[2] = Half life of compound in PBS buffer at pH 7.4 at 50 ug/ml up to 72 hrs by RP-HPLC analysis; type: physicochemical; conditions: dose 50 µg/ml
[3] = tested on: HEK293; assay: Cytotoxicity against HEK293 cells assessed as reduction in cell viability after 48 hrs by MTT assay; type: cell-based; conditions: Homo sapiens, HEK293, 48 h
Summary of the method: (§1)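 Cells seeded at 5000/well and precultured 1 day. HCT116 grown in McCoy's 5A + 10% FBS; SW620 and HEK293 in DMEM + 10% FBS; CCD18Co in DMEM + 15% FBS. Compounds from 0.1 M DMSO stocks were tested at 10^-10 to 10^-4 mol/L in sixplicate: HCT116 and HEK293 for 48 h, SW620 and CCD18Co for 72 h, at 37 °C, 5% CO2. MTT (5 mg/mL) added for 4 h, then A570 read; IC50 estimated.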

[4] = tested on: SW-620; assay: Cytotoxicity against human SW-620 cells assessed as reduction in cell viability after 72 hrs by MTT assay; type: functional, cell-based; conditions: SW-620, 72 h; summary of the method: as §1
[5] = tested on: CCD-18Co; assay: Cytotoxicity against human CCD-18Co cells assessed as reduction in cell viability after 72 hrs by MTT assay; type: cell-based; summary of the method: as §1
[6] = tested on: HCT-116; assay: Cytotoxicity against human HCT-116 cells assessed as reduction in cell viability after 48 hrs by MTT assay; type: functional, cell-based; conditions: HCT-116, 48 h; summary of the method: as §1
[7] = tested on: HCT-116; assay: Antitumour activity against human HCT-116 cells xenografted in BALB/c nude mouse assessed as tumour growth inhibition at 5 mg/kg, ip administered once for every 7 days for 14 days relative to control; type: functional; conditions: HCT-116, ip, 336 h, time 14 day, read-out: TGI
Summary of the method: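 Male BALB/c nude mice received s.c. HCT116 cells (2 × 10^6 in 0.2 mL PBS). Once tumours reached 100-200 mm3, mice were randomized into groups of six. Dosing was ip, 0.1 mL/10 g, once every 7 days, in DMSO 0.5%/castor oil 5%/ethanol 5%/saline 89.5%; vehicle controls got solvent. Caliper volume V = L×W²×0.52 read every 2-3 days. Tumours excised and weighed on day 14.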

Structure (SMILES): CC[C@H](C)[C@H](NC(=O)CNC(=O)[C@H](CC(C)C)NC(=O)[C@@H]1CCCN1C(=O)CNC(=O)OCC1c2ccccc2-c2ccccc21)C(=O)N[C@@H](C)C(=O)NCC(=O)N[C@@H](CCC(N)=O)C(=O)N[C@@H](CC(C)C)C(=O)Nc1ccc(COC(=O)O[C@@H](C(=O)O[C@H]2C[C@@]3(O)[C@@H](OC(=O)c4cccc(F)c4)[C@@H]4[C@]5(OC(C)=O)CO[C@@H]5C[C@H](O)[C@@]4(C)C(=O)[C@H](O)C(=C2C)C3(C)C)[C@@H](NC(=O)OC(C)(C)C(F)(F)F)c2ccccc2)cc1 (Fmoc-GPLGIAGQL-X2)
- half-life at 50 ug/ml [1]: 47.8 h
- half-life at 50 ug/ml [2]: > 72 h
- IC50 [3]: 38.3 µM
- IC50 [4]: 0.21 µM
- IC50 [5]: > 200 µM
- IC50 [6]: 0.439 µM

Structure (SMILES): CC[C@H](C)[C@H](NC(=O)CNC(=O)[C@H](CCSC)NC(=O)[C@@H]1CCCN1C(=O)CNC(C)=O)C(=O)N[C@@H](C)C(=O)NCC(=O)N[C@@H](CCC(N)=O)C(=O)N[C@@H](CC(C)C)C(=O)Nc1ccc(COC(=O)O[C@@H](C(=O)O[C@H]2C[C@@]3(O)[C@@H](OC(=O)c4cccc(F)c4)[C@@H]4[C@]5(OC(C)=O)CO[C@@H]5C[C@H](O)[C@@]4(C)C(=O)[C@H](O)C(=C2C)C3(C)C)[C@@H](NC(=O)OC(C)(C)C(F)(F)F)c2ccccc2)cc1 (Ac-GPMGIAGQL-X2)
- half-life at 50 ug/ml [1]: 24 h
- half-life at 50 ug/ml [2]: > 72 h
- IC50 [3]: 21.3 µM
- IC50 [4]: > 200 µM
- IC50 [5]: > 200 µM
- IC50 [6]: 0.0209 µM

Structure (SMILES): CC[C@H](C)[C@H](NC(=O)CNC(=O)[C@H](CCSC)NC(=O)[C@@H]1CCCN1C(=O)CNC(C)=O)C(=O)N[C@@H](C)C(=O)NCC(=O)N[C@@H](CCC(N)=O)C(=O)N[C@@H](CC(C)C)C(=O)Nc1ccc(COC(=O)O[C@@H](C(=O)O[C@H]2C[C@@]3(O)[C@@H](OC(=O)c4ccccc4)[C@@H]4[C@]5(OC(C)=O)CO[C@@H]5C[C@H](O)[C@@]4(C)C(=O)[C@H](O)C(=C2C)C3(C)C)[C@@H](NC(=O)OC(C)(C)C)c2ccccc2)cc1 (Ac-GPMGIAGQL-X1)
- half-life at 50 ug/ml [1]: 23.9 h
- half-life at 50 ug/ml [2]: > 72 h
- IC50 [3]: 11 µM
- IC50 [4]: 1.14 µM
- IC50 [5]: > 200 µM
- IC50 [6]: 0.0072 µM

Structure (SMILES): CC(=O)NCC(=O)N1CCC[C@H]1C(=O)N[C@@H](CCC(N)=O)C(=O)NCC(=O)N[C@@H](CC(C)C)C(=O)N[C@@H](C)C(=O)NCC(=O)N[C@@H](CCC(N)=O)C(=O)N[C@@H](CC(C)C)C(=O)Nc1ccc(COC(=O)O[C@@H](C(=O)O[C@H]2C[C@@]3(O)[C@@H](OC(=O)c4ccccc4)[C@@H]4[C@]5(OC(C)=O)CO[C@@H]5C[C@H](O)[C@@]4(C)C(=O)[C@H](O)C(=C2C)C3(C)C)[C@@H](NC(=O)OC(C)(C)C)c2ccccc2)cc1 (Ac-GPQGLAGQL-X1)
- half-life at 50 ug/ml [1]: 14 h
- half-life at 50 ug/ml [2]: 35.1 h
- IC50 [3]: 165 µM
- IC50 [4]: 21.9 µM
- IC50 [5]: > 200 µM
- IC50 [6]: 0.0052 µM

Structure (SMILES): CC[C@H](C)[C@H](NC(=O)[C@H](C)NC(=O)[C@H](CCC(N)=O)NC(=O)[C@@H]1CCCN1C(=O)CNC(C)=O)C(=O)N[C@@H](C)C(=O)NCC(=O)N[C@@H](CCC(N)=O)C(=O)N[C@@H](CC(C)C)C(=O)Nc1ccc(COC(=O)O[C@@H](C(=O)O[C@H]2C[C@@]3(O)[C@@H](OC(=O)c4cccc(F)c4)[C@@H]4[C@]5(OC(C)=O)CO[C@@H]5C[C@H](O)[C@@]4(C)C(=O)[C@H](O)C(=C2C)C3(C)C)[C@@H](NC(=O)OC(C)(C)C(F)(F)F)c2ccccc2)cc1 (Ac-GPQAIAGQL-X2)
- half-life at 50 ug/ml [1]: 24 h
- half-life at 50 ug/ml [2]: > 72 h
- IC50 [3]: 94.1 µM
- IC50 [4]: 0.65 µM
- IC50 [5]: > 200 µM
- IC50 [6]: 0.0054 µM

Structure (SMILES): CC[C@H](C)[C@H](NC(=O)[C@H](C)NC(=O)[C@H](CCC(N)=O)NC(=O)[C@@H]1CCCN1C(=O)CNC(C)=O)C(=O)N[C@@H](C)C(=O)NCC(=O)N[C@@H](CCC(N)=O)C(=O)N[C@@H](CC(C)C)C(=O)Nc1ccc(COC(=O)O[C@@H](C(=O)O[C@H]2C[C@@]3(O)[C@@H](OC(=O)c4ccccc4)[C@@H]4[C@]5(OC(C)=O)CO[C@@H]5C[C@H](O)[C@@]4(C)C(=O)[C@H](O)C(=C2C)C3(C)C)[C@@H](NC(=O)OC(C)(C)C)c2ccccc2)cc1 (Ac-GPQAIAGQL-X1)
- half-life at 50 ug/ml [1]: 12 h
- half-life at 50 ug/ml [2]: > 72 h
- IC50 [3]: 106 µM
- IC50 [4]: > 200 µM
- IC50 [5]: > 200 µM
- IC50 [6]: 0.0113 µM

Structure (SMILES): CC[C@H](C)[C@H](NC(=O)CNC(=O)[C@H](CC(C)C)NC(=O)[C@@H]1CCCN1C(=O)CNC(=O)OCC1c2ccccc2-c2ccccc21)C(=O)N[C@@H](C)C(=O)NCC(=O)N[C@@H](CCC(N)=O)C(=O)N[C@@H](CC(C)C)C(=O)Nc1ccc(COC(=O)O[C@@H](C(=O)O[C@H]2C[C@@]3(O)[C@@H](OC(=O)c4ccccc4)[C@@H]4[C@]5(OC(C)=O)CO[C@@H]5C[C@H](O)[C@@]4(C)C(=O)[C@H](O)C(=C2C)C3(C)C)[C@@H](NC(=O)OC(C)(C)C)c2ccccc2)cc1 (Fmoc-GPLGIAGQL-X1)
- half-life at 50 ug/ml [1]: 35.9 h
- half-life at 50 ug/ml [2]: > 72 h
- IC50 [3]: 15.2 µM
- IC50 [4]: 1.01 µM
- IC50 [5]: > 200 µM
- IC50 [6]: 0.0098 µM

Structure (SMILES): O=c1[nH]cc(F)c(=O)[nH]1 [FLUOROURACIL]
- IC50 [3]: 79.3 µM
- inhibition in vivo at 5 mg/kg [7]: 11.4%
- IC50 [4]: 6.96 µM
- IC50 [5]: > 200 µM
- IC50 [6]: 26 µM

Structure (SMILES): CC(=O)NCC(=O)N1CCC[C@H]1C(=O)N[C@@H](CCC(N)=O)C(=O)NCC(=O)N[C@@H](CC(C)C)C(=O)N[C@@H](C)C(=O)NCC(=O)N[C@@H](CCC(N)=O)C(=O)N[C@@H](CC(C)C)C(=O)Nc1ccc(COC(=O)O[C@@H](C(=O)O[C@H]2C[C@@]3(O)[C@@H](OC(=O)c4cccc(F)c4)[C@@H]4[C@]5(OC(C)=O)CO[C@@H]5C[C@H](O)[C@@]4(C)C(=O)[C@H](O)C(=C2C)C3(C)C)[C@@H](NC(=O)OC(C)(C)C(F)(F)F)c2ccccc2)cc1 (Ac-GPQGLAGQL-X2)
- half-life at 50 ug/ml [1]: 24.1 h
- half-life at 50 ug/ml [2]: 48.3 h
- IC50 [3]: 6.17 µM
- IC50 [4]: > 200 µM
- IC50 [5]: > 200 µM
- IC50 [6]: 0.0257 µM
